Data taken from ChEMBL document CHEMBL3259629, “Discovery and optimization of piperidyl-1,2,3-triazole ureas as potent, selective, and in vivo-active inhibitors of α/β-hydrolase domain containing 6 (ABHD6)” (J Med Chem, 2013).
The source made the active and inactive calls. The calls are words filed in the database; no cut-off is given here.

Columns and labels:
[1] = biological target: T1, Monoacylglycerol lipase ABHD6 (Mus musculus) (UniProt Q8R2Y0); assay: Inhibition of ABHD6 in FP-rhodamine-labelled mouse brain membrane at 10 to 0.0032 uM preincubated for 30 mins followed by FP-rhodamine labelling measured after 30 mins by gel-based competitive ABPP assay; type: tissue-based
T1 sequence (whole entry): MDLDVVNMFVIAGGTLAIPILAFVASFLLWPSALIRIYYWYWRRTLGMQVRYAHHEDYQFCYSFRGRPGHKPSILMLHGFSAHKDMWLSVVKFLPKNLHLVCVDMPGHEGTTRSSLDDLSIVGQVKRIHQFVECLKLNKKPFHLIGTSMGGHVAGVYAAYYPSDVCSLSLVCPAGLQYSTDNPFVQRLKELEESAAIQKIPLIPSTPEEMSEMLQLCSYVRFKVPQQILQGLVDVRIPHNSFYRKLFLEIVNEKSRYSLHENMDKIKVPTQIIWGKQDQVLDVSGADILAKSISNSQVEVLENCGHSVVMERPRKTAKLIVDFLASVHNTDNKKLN
Summary of the method: (§1)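 Mouse brain membrane proteome (1 mg/mL) preincubated with compound for 30 min at 37 °C, then labelled with FP-rhodamine or HT-01 (1 μM final) for 30 min at 37 °C. Quenched in SDS loading buffer, run on 10% SDS-PAGE and scanned for in-gel fluorescence. Bands assigned by gel migration.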

[2] = biological target: T1, Monoacylglycerol lipase ABHD6 (Mus musculus); assay: Inhibition of ABHD6 in azide-rhodamine-labelled mouse Neuro2a cell membrane at 0.01 to 0.6 uM preincubated for 1 hr followed by azide-rhodamine labelling by SDS-PAGE-based in-gel fluorescence scanning assay
Summary of the method: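 Live Neuro2A cells (DMEM, 10% FBS) treated with compound for 1 hr at 37 °C, then lysed. The membrane proteome was conjugated to azide-rhodamine by click chemistry, resolved by SDS-PAGE and scanned for in-gel fluorescence.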

[3] = biological target: T1, Monoacylglycerol lipase ABHD6 (Mus musculus); assay: Inhibition of ABHD6 in HT-01-labelled mouse Neuro2a cell membrane at 0.003 to 0.6 uM preincubated for 30 mins followed by HT-01 labelling measured after 30 mins by gel-based competitive ABPP assay
Summary of the method: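 Neuro2A membrane proteome (1 mg/mL) preincubated with compound for 30 min at 37 °C, then labelled with HT-01 (1 μM, 30 min, 37 °C). SDS-PAGE and in-gel fluorescence scanning, with activity taken from integrated band intensity.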

[4] = biological target: T2, Fatty-acid amide hydrolase 1 (Mus musculus) (UniProt O08914); assay: Inhibition of FAAH in FP-rhodamine-labelled mouse brain membrane at 0.4 to 10 uM preincubated for 30 mins followed by FP-rhodamine labelling measured after 30 mins by gel-based competitive ABPP assay; type: tissue-based; summary of the method: as §1
T2 sequence (whole entry): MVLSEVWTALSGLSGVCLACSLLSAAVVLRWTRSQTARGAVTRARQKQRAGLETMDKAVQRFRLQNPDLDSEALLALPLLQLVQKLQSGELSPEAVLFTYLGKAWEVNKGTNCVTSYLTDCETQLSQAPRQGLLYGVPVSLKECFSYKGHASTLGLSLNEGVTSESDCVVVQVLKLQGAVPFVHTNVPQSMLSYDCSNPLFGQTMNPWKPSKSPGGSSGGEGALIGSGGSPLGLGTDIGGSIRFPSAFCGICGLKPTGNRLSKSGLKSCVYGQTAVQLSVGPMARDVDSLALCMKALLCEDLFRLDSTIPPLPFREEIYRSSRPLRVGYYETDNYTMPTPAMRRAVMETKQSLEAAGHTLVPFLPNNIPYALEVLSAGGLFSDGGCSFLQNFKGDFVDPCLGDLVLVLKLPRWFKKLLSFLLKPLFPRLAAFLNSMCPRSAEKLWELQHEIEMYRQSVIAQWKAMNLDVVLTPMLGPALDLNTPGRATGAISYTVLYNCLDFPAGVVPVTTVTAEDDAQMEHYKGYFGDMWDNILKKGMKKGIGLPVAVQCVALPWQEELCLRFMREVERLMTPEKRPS

[5] = biological target: T2, Fatty-acid amide hydrolase 1 (Mus musculus); assay: Inhibition of mouse brain FAAH at 10 uM after 30 mins by FP-rhodamine ABPP-based SDS-PAGE analysis relative to control
[6] = biological target: T3, Diacylglycerol lipase-beta (Mus musculus) (UniProt Q91WC9); assay: Inhibition of FP-rhodamine-labelled recombinant mouse DAGLbeta expressed in HEK293T cells at 10 uM preincubated for 30 mins followed by FP-rhodamine labelling measured after 30 mins by gel-based competitive ABPP assay; type: cell-based; conditions: HEK-293T
T3 sequence (whole entry): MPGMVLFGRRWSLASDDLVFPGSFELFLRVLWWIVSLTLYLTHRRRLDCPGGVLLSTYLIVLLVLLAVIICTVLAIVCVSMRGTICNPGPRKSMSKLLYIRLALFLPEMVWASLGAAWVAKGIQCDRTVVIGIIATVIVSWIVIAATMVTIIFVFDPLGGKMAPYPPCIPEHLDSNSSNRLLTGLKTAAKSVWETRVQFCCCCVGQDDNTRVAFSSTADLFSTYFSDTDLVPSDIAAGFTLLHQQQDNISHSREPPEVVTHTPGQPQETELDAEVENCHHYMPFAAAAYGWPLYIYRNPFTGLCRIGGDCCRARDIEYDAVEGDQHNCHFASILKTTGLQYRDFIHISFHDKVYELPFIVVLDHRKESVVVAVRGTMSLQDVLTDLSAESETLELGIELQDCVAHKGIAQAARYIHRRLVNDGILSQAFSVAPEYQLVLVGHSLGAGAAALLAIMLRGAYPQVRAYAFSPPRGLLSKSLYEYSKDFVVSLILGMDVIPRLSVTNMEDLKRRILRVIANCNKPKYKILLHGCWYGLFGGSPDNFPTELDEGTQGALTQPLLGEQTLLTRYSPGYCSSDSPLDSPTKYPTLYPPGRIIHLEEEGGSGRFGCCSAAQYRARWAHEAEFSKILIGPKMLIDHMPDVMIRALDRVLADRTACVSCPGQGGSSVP
Summary of the method: (§2)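 Mouse DAGLβ transiently overexpressed in HEK293T. Lysate diluted to 0.3 mg/mL in 50 mM HEPES pH 7.2, 100 mM NaCl, 5 mM CaCl₂, 0.1% Triton X-100, 10% DMSO. Compound preincubated 30 min at 37 °C, then 1 μM probe for 30 min at 37 °C, SDS-PAGE and in-gel fluorescence.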

[7] = biological target: T3, Diacylglycerol lipase-beta (Mus musculus); assay: Inhibition of FP-rhodamine-labelled recombinant mouse DAGLbeta expressed in HEK293T cells at 100 nM preincubated for 30 mins followed by FP-rhodamine labelling measured after 30 mins by gel-based competitive ABPP assay; type: cell-based; conditions: HEK-293T; summary of the method: as §2
[8] = biological target: T1, Monoacylglycerol lipase ABHD6 (Mus musculus); assay: Inhibition of ABHD6 in FP-rhodamine-labelled mouse brain membrane at 0.01 uM after 30 mins preincubated for 30 mins followed by HT-01 labelling measured after 30 mins by gel-based competitive ABPP assay; type: tissue-based; summary of the method: as §1
[9] = biological target: T4, Monoglyceride lipase (Mus musculus) (UniProt O35678); assay: Inhibition of MGLL in FP-rhodamine-labelled mouse brain membrane at 10 uM after 30 mins preincubated for 30 mins followed by HT-01 labelling measured after 30 mins by gel-based competitive ABPP assay; type: tissue-based; summary of the method: as §1
T4 sequence (whole entry): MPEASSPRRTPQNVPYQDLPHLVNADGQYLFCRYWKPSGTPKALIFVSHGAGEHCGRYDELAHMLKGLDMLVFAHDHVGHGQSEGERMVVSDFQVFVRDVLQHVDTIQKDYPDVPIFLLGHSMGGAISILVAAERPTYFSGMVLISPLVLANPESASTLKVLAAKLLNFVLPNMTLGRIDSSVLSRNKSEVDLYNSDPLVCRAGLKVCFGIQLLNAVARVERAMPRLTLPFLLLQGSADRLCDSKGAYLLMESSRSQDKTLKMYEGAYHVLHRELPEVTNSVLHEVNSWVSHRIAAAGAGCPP

[10] = biological target: T1, Monoacylglycerol lipase ABHD6 (Mus musculus); assay: Inhibition of ABHD6 in FP-rhodamine-labelled mouse brain membrane at 10 nM preincubated for 30 mins followed by FP-rhodamine labelling measured after 30 mins by gel-based competitive ABPP assay; type: tissue-based; summary of the method: as §1
[11] = biological target: T4, Monoglyceride lipase (Mus musculus); assay: Inhibition of mouse brain MGLL at 10 uM after 30 mins by FP-rhodamine ABPP-based mass spectrometry relative to control
[12] = biological target: Acyl-protein thioesterase 2 (Mus musculus) (UniProt Q9WTL7); assay: Inhibition of FP-rhodamine-labelled recombinant mouse LYPLA2 at 10 uM preincubated for 30 mins followed by FP-rhodamine labelling measured after 30 mins by gel-based competitive ABPP assay
[13] = biological target: T1, Monoacylglycerol lipase ABHD6 (Mus musculus); assay: Inhibition of ABHD6 in FP-rhodamine-labelled mouse brain membrane at 1 nM preincubated for 30 mins followed by FP-rhodamine labelling measured after 30 mins by gel-based competitive ABPP assay; type: tissue-based; summary of the method: as §1
[14] = biological target: Acyl-protein thioesterase 1 (Mus musculus) (UniProt P97823); assay: Inhibition of FP-rhodamine-labelled recombinant mouse LYPLA1 at 10 uM preincubated for 30 mins followed by FP-rhodamine labelling measured after 30 mins by gel-based competitive ABPP assay
[15] = biological target: T3, Diacylglycerol lipase-beta (Mus musculus); assay: Inhibition of FP-rhodamine-labelled recombinant mouse DAGLbeta expressed in HEK293T cells at 1 uM preincubated for 30 mins followed by FP-rhodamine labelling measured after 30 mins by gel-based competitive ABPP assay; type: cell-based; conditions: HEK-293T; summary of the method: as §2

Acyl-protein thioesterase 2 (Mus musculus), sequence (Q9WTL7 whole entry): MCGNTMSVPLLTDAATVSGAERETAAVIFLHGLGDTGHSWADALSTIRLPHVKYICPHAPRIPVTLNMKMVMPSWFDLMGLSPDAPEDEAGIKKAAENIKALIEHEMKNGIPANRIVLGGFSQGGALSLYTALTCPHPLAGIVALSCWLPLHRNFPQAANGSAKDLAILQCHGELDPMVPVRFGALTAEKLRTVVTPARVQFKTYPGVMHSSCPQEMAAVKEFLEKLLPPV
Acyl-protein thioesterase 1 (Mus musculus), sequence (P97823 whole entry): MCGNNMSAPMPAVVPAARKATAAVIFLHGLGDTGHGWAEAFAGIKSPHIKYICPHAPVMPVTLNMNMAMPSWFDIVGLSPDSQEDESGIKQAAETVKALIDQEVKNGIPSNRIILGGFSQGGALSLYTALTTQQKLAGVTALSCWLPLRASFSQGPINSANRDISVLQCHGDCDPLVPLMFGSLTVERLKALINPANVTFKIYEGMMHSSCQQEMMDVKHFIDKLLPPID

C#CCOCCCc1ccc(C2CCCCN2C(=O)n2cc(-c3ccc(-c4ccc(OC)cc4)cc3)nn2)cc1 (racemic)
inhibition [1]: Active | inhibition [2]: Active | inhibition [3]: Active | inhibition [4]: Active

COc1ccc(-c2ccc(-c3cn(C(=O)N4CCCCC4c4ccccc4)nn3)cc2)cc1 (racemic)
inhibition [5]: Active | inhibition [6]: 0% | inhibition [7]: 0% | inhibition [8]: Active | inhibition [9]: Active | inhibition [10]: 30%

COc1ccccc1-c1ccc(-c2cn(C(=O)N3CCCCC3Cc3ccccc3)nn2)cc1 (racemic)
inhibition [6]: 100% | inhibition [11]: Active | inhibition [7]: 66% | inhibition [8]: Active | inhibition [9]: Active | inhibition [10]: 89%

COc1ccccc1-c1ccc(-c2cn(C(=O)N3CCCCC3c3ccccc3)nn2)cc1 (racemic)
inhibition [5]: Active | inhibition [6]: 70% | inhibition [11]: Active | inhibition [7]: 14% | inhibition [8]: Active | inhibition [9]: Active | inhibition [10]: 82%

NC(=O)c1ccc(-c2ccc(-c3cn(C(=O)N4CCCCC4c4ccccc4)nn3)cc2)cc1 (racemic)
inhibition [12]: Active | inhibition [13]: 17% | inhibition [5]: Active | inhibition [14]: Active | inhibition [10]: 27% | inhibition [15]: 0%

O=C(N1CCCCC1Cc1ccccc1)n1cc(-c2ccc(-c3cccc(CO)c3)cc2)nn1 (racemic)
inhibition [6]: 91% | inhibition [7]: 37% | inhibition [8]: Active | inhibition [9]: Active | inhibition [10]: 91%

O=C(N1CCCCC1c1ccccc1)n1cc(-c2ccc(-c3ccc(CO)cc3)cc2)nn1 (racemic)
inhibition [12]: Active | inhibition [13]: 18% | inhibition [5]: Active | inhibition [14]: Active | inhibition [10]: 47% | inhibition [15]: 0%

O=C(N1CCCCC1c1ccccc1)n1cc(-c2ccc(-c3ccccc3CO)cc2)nn1 (racemic)
inhibition [12]: Active | inhibition [13]: 38% | inhibition [5]: Active | inhibition [14]: Active | inhibition [10]: 98% | inhibition [15]: 0%

O=C(O)c1cccc(-c2ccc(-c3cn(C(=O)N4CCCCC4CCc4ccccc4)nn3)cc2)c1 (racemic)
inhibition [13]: 33% | inhibition [5]: Active | inhibition [10]: 94% | inhibition [15]: 4%

O=C(c1ccc(-c2ccc(-c3cn(C(=O)N4CCCCC4Cc4ccccc4)nn3)cc2)cc1)N1CCCCC1 (racemic)
inhibition [6]: 58% | inhibition [7]: 15% | inhibition [8]: Active | inhibition [9]: Active | inhibition [10]: 79%

O=C(c1ccc(-c2ccc(-c3cn(C(=O)N4CCCCC4c4ccccc4)nn3)cc2)cc1)N1CCCCC1 (racemic)
inhibition [12]: Active | inhibition [13]: 35% | inhibition [14]: Active | inhibition [10]: 94% | inhibition [15]: 0%
